L major viab: reduces viability of Leishmania major promastigotes; AID 1063; inhibition, % at 10 µM; resazurin fluorescence viability; actives 9% (n = 200,000);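 further: promastigotes grown with compound for 44 hours at 28 °C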
PKD1 inh: PKD1 (human) kinase inhibition | PKD1 kinase fluorescence polarization assay | actives 0.056% (n = 200,000) | inhibition, % (test concentration not listed)
Target sequence (Q15139 whole entry, looked up): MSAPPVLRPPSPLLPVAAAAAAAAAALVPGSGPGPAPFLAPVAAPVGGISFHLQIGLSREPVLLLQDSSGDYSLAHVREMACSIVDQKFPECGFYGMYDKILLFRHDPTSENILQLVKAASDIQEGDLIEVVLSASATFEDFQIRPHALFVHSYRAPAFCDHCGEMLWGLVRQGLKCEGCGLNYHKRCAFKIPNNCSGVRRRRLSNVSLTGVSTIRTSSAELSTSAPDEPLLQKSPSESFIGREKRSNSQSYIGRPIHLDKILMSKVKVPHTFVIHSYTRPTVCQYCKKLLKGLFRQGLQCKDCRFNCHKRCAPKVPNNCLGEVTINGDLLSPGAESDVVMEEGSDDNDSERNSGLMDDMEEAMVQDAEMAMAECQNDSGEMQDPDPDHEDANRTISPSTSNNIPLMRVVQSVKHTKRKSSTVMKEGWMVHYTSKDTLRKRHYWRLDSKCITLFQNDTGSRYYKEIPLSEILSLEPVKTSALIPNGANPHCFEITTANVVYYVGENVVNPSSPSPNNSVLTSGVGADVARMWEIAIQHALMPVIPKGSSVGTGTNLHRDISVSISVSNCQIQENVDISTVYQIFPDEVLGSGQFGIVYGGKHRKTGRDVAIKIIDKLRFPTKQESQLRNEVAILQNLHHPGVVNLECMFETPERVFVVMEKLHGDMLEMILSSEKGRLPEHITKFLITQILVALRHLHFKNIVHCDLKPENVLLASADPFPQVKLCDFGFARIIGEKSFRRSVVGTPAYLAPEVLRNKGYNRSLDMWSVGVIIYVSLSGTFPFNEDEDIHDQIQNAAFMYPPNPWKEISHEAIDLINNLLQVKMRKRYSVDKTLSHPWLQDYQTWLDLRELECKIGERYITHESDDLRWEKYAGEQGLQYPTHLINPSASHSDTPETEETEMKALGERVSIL
CHOP inh: inhibitors of CHOP induction in ER stress response. CHO-K1 CHOP-promoter luciferase, tunicamycin-induced, 15-18 h. inhibition, % at 10 µM. actives 3.8% (n = 220,000);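 active means compounds that reduced the stress-induced luciferase reporter signal by more than about 70% of percent inhibition, limit read from the data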;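 further: 0% = tunicamycin plus vehicle and 100% = wells without tunicamycin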
Rad51 HR inh: Rad51 (human) homologous recombination inhibition; Q06609; hRad51 DNA strand exchange, fluorescence dequenching; inhibition, % at 10 µM; actives 0.085% (n = 200,000); AID 1385;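 active means inhibition above 40% at the single screening dose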;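 further: 0% = DMSO control wells and 100% = blanks with heterologous ssDNA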
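material = hRad51 filaments on single-stranded DNA | reagent = Donor/quencher-labelled 47-bp dsDNA substrate | compound = 10 µM final, single point | schedule = strand-exchange reaction 15 min at room temperature | measured by = fluorescein emission 520 nm, excitation 485 nm | read-out basis = % inhibition versus plate control and blank means | benchmarks = plate controls and plate blanks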
Wee1 stabilizer: inhibitors of human Wee1 degradation; P30291; HeLa Luc-Wee1K328M stability, luciferase luminescence; 100% = proteasome inhibitor MG132 effect; reporter increase, % at 5 µM; actives 1.2% (n = 220,000);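 active means activation above the mean of all tested compounds plus 3 SD, set per screening run, cut at about 8.8% in these data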;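 further: cells exposed to compound for 20 h before luminescence read; 0% = DMSO alone and 100% = MG132 at 30 µM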
Arbovirus anti: blocks arbovirus infection; arbovirus infection cell-based antiviral screen; actives 0.37% (n = 200,000); inhibition, % at 10 µM; AID 1251; in the data active means inhibition above about 30%
Starred values were filed as active, the others as inactive. Most compounds without a hit are left out; they make up all but 12% or so of the library. Unless noted, no stated cut-off is given here; in the data, active means inhibition above about 50%; inactive means the rest.

CCOC(=O)C1CCN(C(=O)c2ccco2)CC1 was read as L major viab -5, PKD1 inh -9, CHOP inh -3, Rad51 HR inh 76*, Wee1 stabilizer 4 and Arbovirus anti 1.
Screening COC(=O)C1=C(N)Oc2cc(C)n(Cc3cccnc3)c(=O)c2C1c1cccc(OC)c1OC (stereo unspecified) returned L major viab -5, PKD1 inh -10, CHOP inh -10, Rad51 HR inh -1, Wee1 stabilizer 9.2* and Arbovirus anti 0.
Screening CNC(=O)c1ccc(-c2ccc(Cl)c(Cl)c2)s1 returned L major viab 56*, PKD1 inh -2, CHOP inh 5, Rad51 HR inh -11, Wee1 stabilizer 2 and Arbovirus anti -7.
`O=C(CSc1nc2cc(C(F)(F)F)ccc2n1Cc1ccccc1)NC1CCS(=O)(=O)C1` (stereo unspecified) gave L major viab 97*, PKD1 inh -1, CHOP inh 54, Rad51 HR inh 1, Wee1 stabilizer -1 and Arbovirus anti 1.
Screening COCC(C)n1c(SCC(=O)N2CCCCC2)nc2ccccc2c1=O (stereo unspecified) returned L major viab -2, PKD1 inh -6, CHOP inh 12, Wee1 stabilizer 0 and Arbovirus anti 8.
For O=C(CCNc1ccc(Cc2ccncc2)cc1)c1cccc([N+](=O)[O-])c1 the results were L major viab 95*, PKD1 inh 6, CHOP inh -15, Wee1 stabilizer -2 and Arbovirus anti -10.
For CN(C(=O)CCc1nc(-c2ccccc2F)no1)c1ccccc1 the results were L major viab 2, PKD1 inh -3, CHOP inh 1, Rad51 HR inh 6, Wee1 stabilizer 1 and Arbovirus anti -2.
CCOC(=O)C1(Cc2ccc(Cl)cc2)CCN(CCCn2cccn2)CC1 was read as L major viab 85*, PKD1 inh 1, CHOP inh 16, Rad51 HR inh 8, Wee1 stabilizer 1 and Arbovirus anti -24.
O=S(=O)(c1ccccc1)n1ccc(-c2cnc(-c3ccccc3)s2)n1 was read as L major viab -5, PKD1 inh -8, CHOP inh 20, Rad51 HR inh -3, Wee1 stabilizer 0 and Arbovirus anti -1.
`Cc1ccc(S(=O)(=O)Nc2cccc(-c3ccc4nnc(C)n4n3)c2)s1` gave L major viab 3, PKD1 inh -8, CHOP inh 9, Rad51 HR inh 0, Wee1 stabilizer 1 and Arbovirus anti -2.
`Cc1ccc2nc(SCc3nc4c(cnn4-c4ccccc4)c(=O)[nH]3)[nH]c2c1` gave L major viab 10, PKD1 inh 10, CHOP inh 73*, Wee1 stabilizer -3 and Arbovirus anti -14.
Screening COc1cc(C#N)c(N=C(SCC#N)N2CCOCC2)cc1OC returned L major viab -3, PKD1 inh 7, CHOP inh -10, Rad51 HR inh 3, Wee1 stabilizer 4 and Arbovirus anti 7.
`O=C(CSc1nnc(SCc2ccc(Cl)cc2)s1)N/N=C/c1ccc(Cl)cc1Cl` gave L major viab 11, PKD1 inh 5, CHOP inh 73*, Rad51 HR inh 14, Wee1 stabilizer -2 and Arbovirus anti -17.
Screening S=C(NCCN1CCOCC1)Nc1ccc(Cl)cc1 returned L major viab 2, PKD1 inh 0, CHOP inh -22, Rad51 HR inh -5, Wee1 stabilizer 0 and Arbovirus anti 10.
CC(=O)O[C@@H]1[C@H]2[C@@H](C[C@@H](C)[C@@H]3CCC(=O)[C@@]13C)OC(=O)[C@@H]2C was read as CHOP inh -8 and Rad51 HR inh -13.
`CN(C)CCN(C(=O)c1ccc(N2C(=O)CCC2=O)cc1)c1nc2cc3c(cc2s1)OCCO3` gave L major viab 2, PKD1 inh 6, CHOP inh -7, Wee1 stabilizer -1 and Arbovirus anti 0.
O=C(Nc1ccc(Cl)c(Cl)c1)Nc1cc(S(=O)(=O)N2CCOCC2)ccc1N1CCCC1 was read as L major viab 69*, PKD1 inh -11, CHOP inh 31, Rad51 HR inh 3, Wee1 stabilizer -4 and Arbovirus anti -20.
`O=C(Cc1ccccc1)NCC1CCCO1` (stereo unspecified) gave L major viab -4, PKD1 inh -2, CHOP inh -29, Rad51 HR inh -3, Wee1 stabilizer 10* and Arbovirus anti 7.
`Cc1noc(C)c1N=Nc1ccc(Br)cc1C(=O)O` gave L major viab -5, PKD1 inh -4, CHOP inh 14, Wee1 stabilizer -3 and Arbovirus anti 6.
Screening C=CCn1c(=O)/c(=C2/SC(C)=C(C)N2CC)s/c1=C1/C(=O)N(CC)C(=S)N1c1ccccc1 returned L major viab 3, PKD1 inh 1, CHOP inh 3, Wee1 stabilizer -2 and Arbovirus anti -9.
Screening Cc1oc2c(c1C(=O)N1CCC(C)CC1)C(=O)c1ccccc1C2=O returned L major viab 100*, PKD1 inh -7, CHOP inh 4, Rad51 HR inh 1, Wee1 stabilizer -1 and Arbovirus anti -35.
Screening N#CC1=C(N)Oc2n[nH]c(-c3cccs3)c2C1c1ccsc1 (stereo unspecified) returned L major viab 7, PKD1 inh -6, CHOP inh 30, Rad51 HR inh -4, Wee1 stabilizer 0 and Arbovirus anti -5.
Screening Cc1ccc(C)c(NS(=O)(=O)c2cc(C(=O)Nc3cccc(N(C)S(C)(=O)=O)c3)ccc2C)c1 returned L major viab 90*, PKD1 inh -10, CHOP inh 14, Rad51 HR inh -5, Wee1 stabilizer 1 and Arbovirus anti 11.
`Cc1cc(C)c(C(N)=O)c(Nc2ccc3c(c2)OCCO3)n1` gave L major viab 2, PKD1 inh -7, CHOP inh 2, Rad51 HR inh -5, Wee1 stabilizer 0 and Arbovirus anti -5.
O=C1C(C2=C(O)c3ccccc3C2=O)=Nc2ccccc21 was read as L major viab 100*, PKD1 inh -12, CHOP inh 22, Rad51 HR inh -3, Wee1 stabilizer -1 and Arbovirus anti -17.
Oc1ccc(Cl)cc1-c1cc(-c2ccco2)[nH]n1 was read as L major viab 90*, PKD1 inh 0, CHOP inh 44, Rad51 HR inh -5, Wee1 stabilizer 4 and Arbovirus anti -30.
Screening CCN1CCN(C(=S)c2ccc(OC)cc2)CC1 returned L major viab 100*, PKD1 inh -1, CHOP inh 12, Rad51 HR inh -5, Wee1 stabilizer -2 and Arbovirus anti 4.
Screening O=c1cc(Nc2ccc3c(c2)OCCO3)[nH]c(=O)n1-c1ccc(Cl)cc1 returned L major viab -4, PKD1 inh -2, CHOP inh 64, Rad51 HR inh -5, Wee1 stabilizer 1 and Arbovirus anti -7.
